Results gathered from unrelated publications.

Compound | assay | system | conditions | endpoint | value
CN(C)CCOc1ccc(C=Nc2ccccc2N=Cc2ccc(OCCN(C)C)cc2O)c(O)c1.[Ga+3] | – | water | – | solubility | > 50000 µg/mL
O=C1NC2(CCC2)C(=O)N1c1ccc(F)c(C(F)(F)F)c1 | nephelometry | aqueous buffer | – | kinetic solubility | ≤ 50 µg/mL
COc1cc(C(=O)c2nc(-c3cccc4[nH]ccc34)c[nH]2)cc(OC)c1OC | – | PBS | pH 7.4 | thermodynamic solubility | 5.25 µM
CC(C)C[C@H]1C(=O)N[C@H]([C@H](C)O)C(=O)N[C@@H](C)C(=O)N[C@@H](Cc2ccccc2)C(=O)N[C@H](C(=O)O)CSSC[C@H](N)C(=O)N2CCC[C@@H]2C(=O)N[C@@H](CCC(=O)O)C(=O)N[C@@H](C(C)C)C(=O)N2CCC[C@H]2C(=O)N1C | – | aqueous buffer | 18 h, pH 7.4 | solubility | 692 µM
Oc1ccccc1C=Nc1ccccc1N=Cc1ccccc1O.[Ga+3] | – | water | – | solubility | < 100 µg/mL
COc1cc(N2CC[C@@]3(O)C(=O)c4cc(C)c(C)cc4N=C23)ccn1 | – | PBS | pH 7.4 | solubility | 42 µM
CC(C)C[C@H]1C(=O)N2CCC[C@H]2C(=O)N[C@@H](CC(N)=O)C(=O)N[C@H](Cc2ccc(O)cc2)C(=O)N[C@H]([C@H](C)O)C(=O)N[C@@H](Cc2ccc(O)cc2)C(=O)N[C@H](C(=O)O)CSSC[C@H](N)C(=O)N[C@@H](Cc2ccccc2)C(=O)N[C@@H](C(C)C)C(=O)N1C | – | aqueous buffer | 18 h, pH 7.4 | thermodynamic solubility | 760 µM
c1cc(-c2ccc3ncnc(Nc4ncco4)c3c2)cc(N2C[C@H]3C[C@@H]2CO3)c1 | – | aqueous buffer | pH 7.4, 25 °C | solubility | 6 µM
CCC(CNc1nc(-c2cn3ccnc3cc2C)nc2ccccc12)c1ccccc1 (centres unmarked) | – | water | – | solubility | 1.3 µM
CC[C@H](C)[C@@H]1NC(=O)CNC(=O)[C@@H](CC(C)C)NC(=O)[C@@H](C(C)C)NC(=O)[C@H]2CCCN2C(=O)[C@@H](CC(C)C)NC(=O)[C@H](Cc2ccccc2)NC(=O)[C@@H]2CCCN2C(=O)[C@H](CC(C)C)NC(=O)[C@H](CO)NC(=O)CNC(=O)[C@H]([C@@H](C)O)NC1=O | – | aqueous buffer | 18 h, pH 7.4 | solubility | 692 µM
CCCSc1ccc2nc(NC(=O)OC)[nH]c2c1 | – | simulated gastric fluid | 24 h, pH 1.2, 37 °C, acidic | thermodynamic solubility | ~300 µg/mL
CC1(CC(F)(F)F)NC(=O)N(c2ccc(F)c(C(F)(F)F)c2)C1=O (centres unmarked) | nephelometry | aqueous buffer | – | kinetic solubility | ≤ 50 µg/mL
CC(C)C[C@@H]1NC(=O)[C@H](CCC(=O)O)NC(=O)[C@H]2CCCN2C(=O)[C@@H](N)CSSC[C@@H](C(=O)O)NC(=O)[C@H]2CCCN2C(=O)[C@@H](Cc2ccccc2)NC(=O)[C@H](CC(C)C)NC(=O)[C@H]([C@@H](C)O)NC(=O)[C@H](C(C)C)NC1=O | – | aqueous buffer | 18 h, pH 7.4 | thermodynamic solubility | 679 µM
Cc1ccc2c(c1)C(=O)C1(O)CCN(c3ccccc3)C1=N2 (centres unmarked) | – | PBS | pH 7.4 | solubility | 21 µM
